According to ChEMBL document CHEMBL1150357, “Synthesis and preliminary evaluation of some substituted coumarins as anticonvulsant agents” (Bioorg Med Chem, 2008):

Legend:
[1] = tested on: Mus musculus; experiment: Anticonvulsant activity against strychnine-induced seizures in Albino mouse assessed as survival time at 100 mg/kg, po administered 1 hr before strychnine challenge; format: functional
[2] = tested on: Mus musculus; experiment: Anticonvulsant activity in Albino mouse assessed as protection against pentylenetetrazole-induced seizures at 100 mg/kg, ip administered 1 hr before pentylenetetrazole challenge; format: functional; conditions: route intraperitoneal
How it was run: (§1)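 Male albino mice (25–30 g), housed in groups of 10 and acclimated ≥2 days with free food and water. Test agent suspended in water with 2% Tween 80 and given ip. PTZ 112 mg/kg ip injected 1 h later. Mice without generalized convulsions scored as protected, expressed as % protection. PD50 by log-linear regression of dose-response across 50, 100, 200 mg/kg.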

[3] = Dissociation constant, pKa of the compound; format: physicochemical
How it was run: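 Spectrophotometric pKa. Spectra of ionized and unionized forms recorded in 0.1 M HCl and 0.1 M NaOH with DMF. Absorbance read at the wavelength of maximal difference in phosphate buffer (Na2HPO4/KH2PO4, 0.15 M) with DMF at pH 7.6, 7.4, 7 and 6.8. pKa = pH + log[(Ai−A)/(A−Au)], averaged with SD.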

[4] = tested on: Mus musculus; experiment: Anticonvulsant activity in ip dosed Albino mouse assessed as protection against pentylenetetrazole-induced seizures administered 1 hr before pentylenetetrazole challenge; format: functional; conditions: read-out: PD50
How it was run: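 PTZ model in male albino mice (25–30 g), 10 per group. Test agents suspended in water with 2% Tween 80 and given ip at graded doses (50, 100, 200 mg/kg). Pentylenetetrazole 112 mg/kg ip given 1 h later. Absence of generalized convulsions scored as protection. PD50 obtained by log-linear regression of dose–response curves.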

[5] = tested on: Mus musculus; experiment: Anticonvulsant activity in Albino mouse assessed as protection against pentylenetetrazole-induced seizures at 200 mg/kg, ip administered 1 hr before pentylenetetrazole challenge; format: functional; conditions: route intraperitoneal; how it was run: as §1
[6] = tested on: Mus musculus; experiment: Anticonvulsant activity in Albino mouse assessed as protection against pentylenetetrazole-induced seizures at 50 mg/kg, ip administered 1 hr before pentylenetetrazole challenge; format: functional; conditions: route intraperitoneal; how it was run: as §1
[7] = Toxicity against Albino mouse assessed as mortality after 24 hrs; format: organism-based; conditions: in vivo
How it was run: (§2)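 Male albino mice (25–30 g), groups of 8. Single injected doses at equal log intervals (400, 800, 1600, 3200 mg/kg), bracketed by preliminary no-kill and LD100 doses. Deaths counted at 24 h. LD50 calculated by the Spearman–Karber method.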

[8] = tested on: Mus musculus; experiment: Toxicity against Albino mouse assessed as mortality at 3200 mg/kg after 24 hrs; format: organism-based; parameters: dose 3200 mg/kg; conditions: in vivo; how it was run: as §2
[9] = tested on: Mus musculus; experiment: Toxicity against Albino mouse assessed as mortality at 400 mg/kg after 24 hrs; format: organism-based; parameters: dose 400 mg/kg; conditions: in vivo; how it was run: as §2
[10] = tested on: Mus musculus; experiment: Anticonvulsant activity in Albino mouse assessed as protection against pentylenetetrazole-induced seizures at 30 mg/kg, ip administered 1 hr before pentylenetetrazole challenge; format: functional; conditions: route intraperitoneal
How it was run: (§3)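 Male albino mice (25–30 g), housed 10 per group and acclimated for at least 2 days. Dosed ip, suspended in water with 2% Tween 80. Pentylenetetrazole 112 mg/kg ip given 1 h later. Mice without generalized convulsions counted as protected; reported as % protection.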

[11] = tested on: Mus musculus; experiment: Anticonvulsant activity in Albino mouse assessed as protection against pentylenetetrazole-induced seizures at 10 mg/kg, ip administered 1 hr before pentylenetetrazole challenge; format: functional; conditions: route intraperitoneal; how it was run: as §3
[12] = tested on: Mus musculus; experiment: Anticonvulsant activity in Albino mouse assessed as protection against pentylenetetrazole-induced seizures at 20 mg/kg, ip administered 1 hr before pentylenetetrazole challenge; format: functional; conditions: route intraperitoneal; how it was run: as §3

SMILES | Survival [1] [min] | Activity [2] [%] | other results
CCNc1nc2ccc3oc(=O)ccc3c2s1 | 6.26 | – | –
CCOC(=O)c1s/c(=N/c2ccc3oc(=O)ccc3c2)n(C2CCCCC2)c1C | 3.14 | 60 | –
CNc1nc2ccc3oc(=O)ccc3c2s1 | – | 0 | –
CCN1C(=O)/C(=C/c2ccc(Cl)cc2)S/C1=N/c1ccc2oc(=O)ccc2c1 | 5.18 | – | –
CCn1c(-c2ccc(OC)cc2)cs/c1=N/c1ccc2oc(=O)ccc2c1 | 7.55 | 60 | pKa [3]: 7.63; ED50 [4]: 138 mg/kg; Activity [5]: 60%; Activity [6]: 20%
CCNC(=S)Nc1ccc2oc(=O)ccc2c1 | 3.92 | 60 | pKa [3]: 5.62; ED50 [4]: 125 mg/kg; Activity [5]: 70%; Activity [6]: 20%
O=c1ccc2cc(NC(=S)NC3CCCCC3)ccc2o1 | 5.02 | 30 | –
O=c1ccc2cc(NC(=S)Nc3ccc(Cl)cc3)ccc2o1 | 5.33 | 20 | –
O=C1CS/C(=N/c2nc3ccc4oc(=O)ccc4c3s2)N1 | 5.44 | 40 | –
CCOC(=O)c1s/c(=N/c2ccc3oc(=O)ccc3c2)n(C)c1C | – | 0 | –
CCOC(=O)c1s/c(=N/c2ccc3oc(=O)ccc3c2)n(CC)c1C | 5 | 80 | pKa [3]: 7.44; ED50 [4]: 95 mg/kg; Activity [5]: 90%; LD50 at 24 h [7]: 1450 mg/kg; Activity [8]: Toxic; Activity [6]: 30%; Activity [9]: Non-toxic
COc1ccc(-c2cs/c(=N/c3ccc4oc(=O)ccc4c3)n2-c2ccc(Cl)cc2)cc1 | – | 30 | –
O=C(CCl)Nc1nc2ccc3oc(=O)ccc3c2s1 | 4.4 | 0 | –
CCN1C(=O)CS/C1=N/c1ccc2oc(=O)ccc2c1 | – | 30 | –
CCN1C(=O)/C(=C/c2ccc([N+](=O)[O-])cc2)S/C1=N/c1ccc2oc(=O)ccc2c1 | 4.85 | 30 | –
CCn1c(-c2ccc(Br)cc2)cs/c1=N/c1ccc2oc(=O)ccc2c1 | 8.36 | 30 | –
CCCN1C(=O)CS/C1=N/c1ccc2oc(=O)ccc2c1 | 5.4 | – | –
COc1ccc(-c2cs/c(=N/c3ccc4oc(=O)ccc4c3)n2C2CCCCC2)cc1 | 4.5 | 20 | –
CCC1(c2ccccc2)C(=O)NC(=O)NC1=O [PHENOBARBITAL] | – | – | Activity [10]: 90%; ED50 [4]: 16 mg/kg; Activity [11]: 40%; Activity [12]: 70%
O=C1NC(=O)C(c2ccccc2)(c2ccccc2)N1 [PHENYTOIN] | 13.8 | – | –
